Assay [1] concerns the target T1, Carnitine O-palmitoyltransferase 1, liver isoform (Rattus norvegicus, UniProt P32198).
T1 sequence (P32198 whole entry): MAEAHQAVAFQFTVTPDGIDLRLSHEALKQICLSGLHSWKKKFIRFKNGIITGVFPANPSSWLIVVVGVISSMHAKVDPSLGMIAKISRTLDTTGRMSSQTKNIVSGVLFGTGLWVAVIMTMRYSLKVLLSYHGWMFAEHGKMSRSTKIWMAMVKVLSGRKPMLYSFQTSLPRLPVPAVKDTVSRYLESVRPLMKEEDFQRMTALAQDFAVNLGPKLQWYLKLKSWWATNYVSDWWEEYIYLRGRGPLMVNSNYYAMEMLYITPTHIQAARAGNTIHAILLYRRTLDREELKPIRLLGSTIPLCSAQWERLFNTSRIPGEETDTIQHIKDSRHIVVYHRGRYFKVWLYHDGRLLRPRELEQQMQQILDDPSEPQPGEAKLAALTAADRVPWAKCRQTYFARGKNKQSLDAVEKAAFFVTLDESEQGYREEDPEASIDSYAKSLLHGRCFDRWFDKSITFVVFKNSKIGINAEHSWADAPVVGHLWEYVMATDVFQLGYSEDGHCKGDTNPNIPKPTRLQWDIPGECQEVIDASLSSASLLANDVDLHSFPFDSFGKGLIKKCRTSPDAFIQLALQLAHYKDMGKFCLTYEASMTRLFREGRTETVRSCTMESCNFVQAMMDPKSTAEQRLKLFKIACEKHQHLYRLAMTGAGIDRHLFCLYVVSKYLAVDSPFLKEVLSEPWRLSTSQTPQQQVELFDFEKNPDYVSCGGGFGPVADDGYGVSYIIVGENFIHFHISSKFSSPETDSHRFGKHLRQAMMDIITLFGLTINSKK
Description: Inhibition of rat liver mitochondrial carnitine palmitoyltransferase 1 using [14C]palmitoyl-CoA radioligand. In a few lines:
(§1)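 Performed on intact rat mitochondria: liver for L-CPT I, heart for M-CPT I. IC50 in µM calculated from the inhibition curve. Values are means of two determinations in triplicate, with variation between experiments under 8%.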

Assay [2] concerns the target T2, Carnitine O-palmitoyltransferase 1, muscle isoform (Rattus norvegicus, UniProt Q63704).
T2 sequence (Q63704 whole entry): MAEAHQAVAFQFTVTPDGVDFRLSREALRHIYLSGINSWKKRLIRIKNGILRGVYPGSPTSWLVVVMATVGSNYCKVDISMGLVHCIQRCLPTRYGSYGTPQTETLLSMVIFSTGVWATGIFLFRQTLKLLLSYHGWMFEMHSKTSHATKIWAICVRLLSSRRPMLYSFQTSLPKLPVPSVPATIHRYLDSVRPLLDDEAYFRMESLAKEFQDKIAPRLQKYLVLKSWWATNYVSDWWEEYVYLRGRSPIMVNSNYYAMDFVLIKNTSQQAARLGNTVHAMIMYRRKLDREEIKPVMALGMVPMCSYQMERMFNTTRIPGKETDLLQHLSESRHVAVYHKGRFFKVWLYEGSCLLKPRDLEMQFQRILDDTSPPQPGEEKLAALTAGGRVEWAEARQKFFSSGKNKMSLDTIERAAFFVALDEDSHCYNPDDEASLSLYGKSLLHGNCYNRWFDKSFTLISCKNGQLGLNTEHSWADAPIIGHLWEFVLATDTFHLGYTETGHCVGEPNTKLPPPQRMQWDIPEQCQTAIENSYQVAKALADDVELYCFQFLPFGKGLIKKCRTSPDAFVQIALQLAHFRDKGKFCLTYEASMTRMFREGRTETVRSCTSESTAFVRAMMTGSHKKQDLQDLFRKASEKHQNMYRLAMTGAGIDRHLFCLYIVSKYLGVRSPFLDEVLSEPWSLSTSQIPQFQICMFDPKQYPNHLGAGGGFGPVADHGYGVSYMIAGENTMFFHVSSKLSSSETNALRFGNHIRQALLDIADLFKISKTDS
Kind of assay: Inhibitory activity against rat heart mitochondrial carnitine palmitoyltransferase 1b using [14C]palmitoyl-CoA as radioligand. In a few lines:
as §1

Bounds are passed on as bounds.

In assay [1], `CCCCCCCCCCCCCCOC(=O)OC(CC(=O)[O-])C[N+]12CCC(CC1)CC2` (centres undefined) yielded an IC50 above 300 µM.
As for `CCCCCCCCCCCCS(=O)(=O)N[C@@H](CC(=O)[O-])C[N+](C)(C)C`, the concentration for half-maximal inhibition (IC50) in assay [2] was above 10 µM; in assay [1], 6 µM.
Take `CCCCCCCCCCCCCCNC(CC(=O)[O-])C[N+](C)(C)C` (centres undefined): in assay [1], the IC50 stood at 230 µM.
Consider `CCCCCCCCCCCNS(=O)(=O)N[C@H](CC(=O)[O-])C[N+](C)(C)C`, for which the figures for the IC50 in assay [2] and in assay [1] were 5.8 µM and 0.8 µM, respectively.
Regarding `CCCCCCCCCCCCCCOC(Cc1nn[n-]n1)C[N+](C)(C)C` (centres undefined), the IC50 in assay [1] was above 300 µM.
On the same count and under the same terms, under `CCCCCCCCOC(CC(=O)[O-])C[N+](C)(C)C` (centres undefined) stands above 300 µM.
`CCCCCCCCOC(=O)NC(CC(=O)[O-])C[N+](C)(C)C` (centres undefined): the IC50 in assay [2] worked out at 211 µM; in assay [1], 22.3 µM.
`CCCCCCCCCNC(=O)OC(C[n+]1ccccc1)CP(=O)(O)O` (centres undefined) came in with an IC50 in assay [1] above 300 µM.
The compound `CCCCCCCCCOC(=O)OC(CC(=O)O)C[N+](C)(C)C` (centres undefined) registered an IC50 in assay [1] above 300 µM.
Same read-out and setting: under `CCCCCCCCCNC(=O)OC(CC(=O)[O-])C[P+](C)(C)C` (centres undefined) stands above 300 µM.
Still for that read-out and setting: under `CCCCCCCCCNC(=O)OC(C[N+](C)(C)C)CP(=O)([O-])O` (centres undefined) stands above 300 µM.
The same measure, in the same setting: with `CCCCCCCCCNC(=O)OC(CC(=O)[O-])C[N+](C)(C)C` (centres undefined) the figure was above 300 µM; with `CCCCCCCCCCCCCCOC(CC(=O)[O-])C[N+](C)(C)C` (centres undefined), 47 µM.
On to `CCCCCCCCCCCNS(=O)(=O)N[C@@H](CC(=O)[O-])C[N+](C)(C)C`, for which the IC50 was above 10 µM in assay [2] and 6 µM in assay [1].
For `CCCCCCCCCCCCCCOC(=O)OC(C[N+]12CCC(CC1)CC2)CP(=O)([O-])O` (centres undefined), the IC50 in assay [1] is above 300 µM.
As to `CCCCCCCCCCS(=O)(=O)NC(CC(=O)[O-])C[N+](C)(C)C` (centres undefined), the IC50 in assay [2] amounted to 2.3 µM; in assay [1], 1.6 µM.
The like results for `CCCCCCCCCNS(=O)(=O)NC(CC(=O)[O-])C[N+](C)(C)C` (centres undefined) were, in that order, 3.8 µM and 2.3 µM.
For `CCCCCCCCCNC(=S)NC(CC(=O)[O-])C[N+](C)(C)C` (centres undefined), the IC50 in assay [1] came to 122 µM.
As to `CCCCCCCCCCCCS(=O)(=O)N[C@H](CC(=O)[O-])C[N+](C)(C)C`, the IC50 amounted to 3.4 µM in assay [2] and 0.7 µM in assay [1].
Take `CCCCCCCCNC(CC(=O)[O-])C[N+](C)(C)C` (centres undefined): the half-maximal inhibitory concentration (IC50) in assay [1] was above 300 µM.
With `CCCCCCCCCNC(=O)NC(CC(=O)[O-])C[N+](C)(C)C` (centres undefined), the IC50 was 83.2 µM in assay [2] and 19.5 µM in assay [1].

Values taken from ChEMBL document CHEMBL1134532, “Reversible carnitine palmitoyltransferase inhibitors with broad chemical diversity as potential antidiabetic agents” (J Med Chem, 2001).
